Laboratory results taken from ChEMBL document CHEMBL4033636, “Identification of selective inhibitors of sphingosine kinases 1 and 2 through a structure-activity relationship study of 4-epi-jaspine B” (Bioorg Med Chem, 2017).

Experiments:
[1] = molecular target: T1, Sphingosine kinase 2 (Homo sapiens, UniProt Q9NRA0); test: Inhibition of recombinant human SphK2 using NBD-sphingosine as substrate after 2 hrs in presence of ATP by HPLC method
T1 sequence (Q9NRA0 whole entry): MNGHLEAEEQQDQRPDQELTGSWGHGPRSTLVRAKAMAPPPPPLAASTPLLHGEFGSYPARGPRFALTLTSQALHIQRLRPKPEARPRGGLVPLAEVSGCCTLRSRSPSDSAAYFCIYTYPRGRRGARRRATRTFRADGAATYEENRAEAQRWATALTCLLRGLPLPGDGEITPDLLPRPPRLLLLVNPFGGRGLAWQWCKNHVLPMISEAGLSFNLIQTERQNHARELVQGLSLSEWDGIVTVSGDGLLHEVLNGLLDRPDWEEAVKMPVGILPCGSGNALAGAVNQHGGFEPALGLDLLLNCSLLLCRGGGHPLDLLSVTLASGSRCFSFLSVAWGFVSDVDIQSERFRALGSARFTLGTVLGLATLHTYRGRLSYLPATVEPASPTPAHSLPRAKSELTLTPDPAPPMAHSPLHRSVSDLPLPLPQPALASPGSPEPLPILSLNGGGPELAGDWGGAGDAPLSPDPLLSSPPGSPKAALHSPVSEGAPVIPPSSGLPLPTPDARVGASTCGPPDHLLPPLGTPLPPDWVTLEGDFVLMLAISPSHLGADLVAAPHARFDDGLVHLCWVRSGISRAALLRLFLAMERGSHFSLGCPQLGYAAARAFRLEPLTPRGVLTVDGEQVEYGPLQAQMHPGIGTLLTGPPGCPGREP

[2] = molecular target: T2, Sphingosine kinase 1 (Homo sapiens, UniProt Q9NYA1); test: Inhibition of recombinant human SphK1 using NBD-sphingosine as substrate after 2 hrs in presence of ATP by HPLC method
T2 sequence (Q9NYA1 whole entry, the tested form may be a part): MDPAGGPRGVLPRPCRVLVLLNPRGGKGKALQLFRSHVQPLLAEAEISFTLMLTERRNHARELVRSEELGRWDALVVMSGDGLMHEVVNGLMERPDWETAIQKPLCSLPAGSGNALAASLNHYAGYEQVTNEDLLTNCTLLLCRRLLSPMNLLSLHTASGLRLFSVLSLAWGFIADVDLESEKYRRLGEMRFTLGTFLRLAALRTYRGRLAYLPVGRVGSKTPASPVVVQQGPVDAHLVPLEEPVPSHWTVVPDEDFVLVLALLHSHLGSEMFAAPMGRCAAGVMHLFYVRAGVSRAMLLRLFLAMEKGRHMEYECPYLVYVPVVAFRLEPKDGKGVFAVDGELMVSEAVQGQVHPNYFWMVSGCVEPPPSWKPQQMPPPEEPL

[3] = molecular target: T2, Sphingosine kinase 1; test: Inhibition of recombinant N-terminal GST-tagged human SphK1 (1 to 384 residues) expressed in baculovirus expression system using sphingosine as substrate after 1 hr in presence of ATP by off-chip mobility shift assay
Procedure, shortened: (§1)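 GST-fusion kinases purified on glutathione sepharose. Compounds in DMSO diluted fourfold into 20 mM HEPES pH 7.5, 0.01% Triton X-100, 2 mM DTT. Reaction: 1 µM sphingosine, 5 mM MgCl2, ATP 25 µM (SphK1) or 600 µM (SphK2), room temperature 1 h, n = 2. Read-out: P/(P+S) from electrophoretic peak heights. […] IC50 fitted.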

[4] = molecular target: T1, Sphingosine kinase 2; test: Inhibition of recombinant N-terminal GST-tagged human SphK2 (1 to 618 residues) expressed in baculovirus expression system using sphingosine as substrate after 1 hr in presence of ATP by off-chip mobility shift assay; procedure, shortened: as §1
[5] = molecular target: T1, Sphingosine kinase 2; test: Inhibition of human SphK2 using sphingosine as substrate after 15 to 20 mins in presence of [gamma-32P]ATP by Cerenkov counting method
[6] = molecular target: T2, Sphingosine kinase 1; test: Inhibition of human SphK1 using sphingosine as substrate after 15 to 20 mins in presence of [gamma-32P]ATP by Cerenkov counting method
[7] = molecular target: T2, Sphingosine kinase 1; test: Inhibition of human SphK1 using sphingosine as substrate in presence of [gamma-32P]ATP
[8] = molecular target: T3, Sphingosine kinase 2 (Mus musculus, UniProt Q9JIA7); test: Inhibition of recombinant mouse SphK2 expressed in baculovirus infected sf9 cells using D-erythro-sphingosine as substrate in presence of [gamma-33P]ATP by scintillation counting method
T3 sequence (Q9JIA7 whole entry): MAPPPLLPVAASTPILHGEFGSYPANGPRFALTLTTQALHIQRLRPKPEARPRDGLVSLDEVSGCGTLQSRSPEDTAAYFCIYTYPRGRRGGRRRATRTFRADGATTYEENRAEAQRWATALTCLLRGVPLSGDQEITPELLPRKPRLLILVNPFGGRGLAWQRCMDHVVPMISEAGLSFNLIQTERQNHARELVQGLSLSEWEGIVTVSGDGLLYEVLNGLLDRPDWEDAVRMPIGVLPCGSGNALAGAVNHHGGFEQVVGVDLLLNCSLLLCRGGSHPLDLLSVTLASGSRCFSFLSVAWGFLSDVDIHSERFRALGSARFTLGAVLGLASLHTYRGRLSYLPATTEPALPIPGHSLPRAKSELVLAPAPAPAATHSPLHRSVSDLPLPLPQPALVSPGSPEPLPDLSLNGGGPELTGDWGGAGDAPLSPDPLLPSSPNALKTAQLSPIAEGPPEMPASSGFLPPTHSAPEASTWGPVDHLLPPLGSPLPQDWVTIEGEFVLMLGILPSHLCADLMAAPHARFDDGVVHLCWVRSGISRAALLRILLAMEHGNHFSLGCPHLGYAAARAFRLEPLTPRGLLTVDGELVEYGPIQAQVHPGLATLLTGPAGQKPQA

[9] = molecular target: T2, Sphingosine kinase 1; test: Inhibition of recombinant human SphK1 expressed in baculovirus infected sf9 cells using D-erythro-sphingosine as substrate in presence of [gamma-33P]ATP by scintillation counting method

Structure (SMILES) | IC50 [3] [nM] | IC50 [4] [nM] | other results
CC(=O)N(C1=C(Cl)C(=O)c2ccccc2C1=O)C1CCCCC1 | – | – | IC50 [1]: > 100000 nM; IC50 [2]: 2000 nM
CCCCCCCCCCCCCC[C@@H]1OC[C@@H](N)[C@@H]1O | 820 to 1100 | 600 to 740 | –
CCCCCCCCc1ccc(CC[C@@](N)(CO)COC)cc1 | – | – | IC50 [5]: 27000 nM; IC50 [6]: > 50000 nM
CCCCOc1ccc(CC/C=C2\SC(=O)N(CCN)C2=O)cc1 | – | – | IC50 [7]: > 10000 nM
CCCCCCCCCCCCc1ccc(-c2noc(C3(C(=N)N)CC3)n2)cc1 | – | – | Ki [8]: 14100 nM; Ki [9]: 40 nM
CCCCCCCCCCCCc1ccc(CC[C@@H]2OC[C@@H](N)[C@@H]2O)cc1 | 880 | 21000 | –
CCCCCCCCc1cccc(CC[C@@H]2OC[C@@H](N)[C@@H]2O)c1 | 16000 | 2100 | –
CC(C)COCCCCCCCCCCC[C@@H]1OC[C@@H](N)[C@@H]1O | 710 | 840 | –
CCCCCCc1ccc(CC[C@@H]2OC[C@@H](N)[C@@H]2O)cc1 | > 30000 | 8300 | –
N[C@@H]1CO[C@@H](CCCCCCCCCCOCC2CCCCC2)[C@H]1O | 220 | 240 | –
N[C@@H]1CO[C@@H](CCCCCCCCCCCOCC2CCCCC2)[C@H]1O | 380 | 780 | –
CCCCCCCCCOCCCC[C@@H]1OC[C@@H](N)[C@@H]1O | > 30000 | > 30000 | –
CCCCCCCc1cccc(CC[C@@H]2OC[C@@H](N)[C@@H]2O)c1 | > 30000 | 2200 | –
CCCCCCCCCCCCCC[C@@H]1OC[C@@H](NC(=N)N)[C@@H]1O | 1100 | 1900 | –
CCCCCCCCCCc1ccc(CC[C@@H]2OC[C@@H](N)[C@@H]2O)cc1 | 420 | 670 | –
CCCCCCCCCCCCCC[C@@H]1OC[C@@H](NC(C)=O)[C@@H]1O | > 30000 | > 30000 | –
CCCCCCCCCCCCCCc1ccc(CC[C@@H]2OC[C@@H](N)[C@@H]2O)cc1 | > 30000 | > 30000 | –
CCCCCCCCCc1cccc(CC[C@@H]2OC[C@@H](N)[C@@H]2O)c1 | 12000 | 1700 | –
N[C@@H]1CO[C@@H](CCCCCCCCOCC2CCCCC2)[C@H]1O | 2800 | 1300 | –
CCCCCCCCCCCCCC[C@@H]1OC[C@@H](NC(C)=N)[C@@H]1O | 3100 | 9400 | –
CCCCCCCCc1ccc(CC[C@@H]2OC[C@@H](N)[C@@H]2O)cc1 | 1400 | 560 | –
N[C@@H]1CO[C@@H](CCCCCCCCCOCC2CCCCC2)[C@H]1O | 670 | 460 | –
CCCCCCCOCCCCCC[C@@H]1OC[C@@H](N)[C@@H]1O | 9600 | 3900 | –
CCCCCCCCc1ccccc1CC[C@@H]1OC[C@@H](N)[C@@H]1O | > 30000 | > 30000 | –
CCCCCCCCCCCCCC[C@@H]1OC[C@@H](N)[C@@H]1OC | 4000 | > 30000 | –
O=C(NCc1ccncc1)C12CC3CC(C1)CC(c1ccc(Cl)cc1)(C3)C2 [ABC-294640] | – | – | IC50 [1]: 60000 nM; IC50 [2]: > 100000 nM
